Tests used:
Rattus norvegicus [1] = experiment: Time duration was determined from onset of the action till no response after (i.v.) administration of 1 mg/kg in anesthetized, ganglion blocked, A II- infused rat; format: functional; conditions: route intravenous
Outline: (§1)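 Male Sprague-Dawley rats (300–400 g) were anesthetized with urethane (1.25 g/kg im) and ganglion-blocked with pentolinium (0.1 mg/kg/min), with carotid BP recorded at 37 °C. After three reproducible A II challenges (100 ng/kg iv, every 10 min), compound was given iv 5 min before the next challenge. Challenges continued until the response returned near basal, with one dose per animal. Vehicle was 1% DMSO/stoichiometric NaOH or 0.5% methocel.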

[2] = target: Type-2 angiotensin II receptor (Bos taurus, UniProt G5E6F7); experiment: Binding affinity towards Angiotensin II type 2 receptor in bovine cerebellar cortical membranes; Inactive
[3] = target: T1, Angiotensin II receptor (Rattus norvegicus) (UniProt P29089+P25095+P35351); experiment: Effect on pressure response to angiotensin II receptor (AII) after (i.v.) administration of 1 mg/kg in anesthetized, ganglion blocked, A II- infused rat was determined in vivo; format: functional, organism-based; design: dose 1 mg/kg; conditions: at 1 mg/kg; outline: as §1
T1 sequence (P35351 whole entry, looked up, one chain of several, the tested form may be a part): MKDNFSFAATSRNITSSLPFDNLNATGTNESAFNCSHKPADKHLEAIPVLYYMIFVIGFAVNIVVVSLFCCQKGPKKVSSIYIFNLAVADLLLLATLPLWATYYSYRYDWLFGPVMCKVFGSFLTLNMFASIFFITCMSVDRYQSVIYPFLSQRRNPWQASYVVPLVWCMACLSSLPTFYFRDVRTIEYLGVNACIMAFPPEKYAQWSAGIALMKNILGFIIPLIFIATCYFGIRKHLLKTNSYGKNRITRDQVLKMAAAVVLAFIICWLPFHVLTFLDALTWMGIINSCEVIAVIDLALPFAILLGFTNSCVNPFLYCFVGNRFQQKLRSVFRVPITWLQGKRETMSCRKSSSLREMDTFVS

Rattus norvegicus [4] = experiment: Time duration was determined from onset of the action till no response after […] administration of 1 mg/kg in anesthetized, ganglion blocked, A II- infused rat; format: functional
[5] = target: T1, Angiotensin II receptor (Rattus norvegicus); experiment: Effect on pressure response to angiotensin II receptor (AII) after […] administration of 1 mg/kg in anesthetized, ganglion blocked, A II- infused rat was determined in vivo; format: functional, organism-based; design: dose 1 mg/kg
Outline: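 Compound was given intraduodenally, one dose per animal, in 1% DMSO/stoichiometric NaOH or 0.5% methocel. Inhibition was read 30 min after dosing; the 1 mg/kg duration is the time from onset until inhibition was no longer significant.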

[6] = target: T2, Angiotensin II receptor (AT-1) type-1 (Rattus norvegicus, UniProt P29089+P25095); experiment: Displacement of [3H]angiotensin II from Angiotensin II type 1 receptor in rat adrenal cortical membrane; format: cell membranes
T2 sequence (P29089 whole entry): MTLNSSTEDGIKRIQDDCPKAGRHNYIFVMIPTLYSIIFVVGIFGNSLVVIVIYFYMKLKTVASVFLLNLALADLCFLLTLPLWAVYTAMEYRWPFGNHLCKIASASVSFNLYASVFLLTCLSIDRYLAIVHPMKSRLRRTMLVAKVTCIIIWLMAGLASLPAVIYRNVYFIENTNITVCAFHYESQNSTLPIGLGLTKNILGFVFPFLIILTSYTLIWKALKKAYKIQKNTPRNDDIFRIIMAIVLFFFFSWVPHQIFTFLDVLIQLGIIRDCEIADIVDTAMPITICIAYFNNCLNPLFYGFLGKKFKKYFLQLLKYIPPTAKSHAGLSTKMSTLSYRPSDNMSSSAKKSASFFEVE
T2 sequence (P25095 whole entry): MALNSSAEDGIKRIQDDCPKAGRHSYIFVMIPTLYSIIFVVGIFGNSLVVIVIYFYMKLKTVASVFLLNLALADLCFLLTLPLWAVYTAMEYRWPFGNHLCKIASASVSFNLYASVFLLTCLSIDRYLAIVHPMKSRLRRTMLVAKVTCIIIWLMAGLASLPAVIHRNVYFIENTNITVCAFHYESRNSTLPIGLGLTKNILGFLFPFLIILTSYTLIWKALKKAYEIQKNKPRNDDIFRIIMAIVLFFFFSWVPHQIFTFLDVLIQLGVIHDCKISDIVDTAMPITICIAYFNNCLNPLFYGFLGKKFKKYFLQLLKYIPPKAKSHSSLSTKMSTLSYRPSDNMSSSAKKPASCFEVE

Rattus norvegicus [7] = experiment: Time from onset of the action at a dose of 1 mg/kg until significant inhibition of pressure response is no longer observed in anesthetized, ganglion blocked, A II- infused rat after […] administration; format: functional
[8] = target: T1, Angiotensin II receptor (Rattus norvegicus); experiment: Effect on pressure response to angiotensin II receptor (AII) after (i.v.) administration of 1 mg/kg in anesthetized, ganglion blocked, AII-infused rat in vivo; format: functional, organism-based; design: dose 1 mg/kg
Outline: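 After three reproducible A II challenges (100 ng/kg iv, every 10 min), compound was given iv 5 min before the next challenge. Challenges continued until the response returned near basal, with one dose per animal. Vehicle was 1% DMSO/stoichiometric NaOH or 0.5% methocel.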

Rattus norvegicus [9] = experiment: ime duration was determined from onset of the action till no response after […] in anesthetized, ganglion blocked, A II- infused rat; format: functional

Compound | Duration (Rattus norvegicus [1]) [min] | Ki [2] [µM] | inhibition [3] [%] | Duration (Rattus norvegicus [4]) [min] | ED50 [5] [mg/kg] | Ki [6] [µM] | Duration (Rattus norvegicus [7]) [min] | ED50 [8] [mg/kg] | Duration (Rattus norvegicus [9]) [min]
CCCCc1ncn(Cc2ccc(C(=O)O)cc2)c(=O)c1Cc1ccc(-c2ccccc2C(=O)O)cc1 | 25 | > 4 | 46 |  |  |  |  |  | 
CCCCc1nc(C)n(Cc2cccs2)c(=O)c1Cc1ccc(-c2ccccc2-c2nnn[nH]2)cc1 | 55 | > 4 |  | 60 |  |  |  |  | 
CCCCc1nc(C)n(Cc2ccccc2C(=O)O)c(=O)c1Cc1ccc(-c2ccccc2-c2nn[nH]n2)cc1 | 65 | > 4 |  |  | 4.2 | 0.018 | >120 | 0.31 | 
CCCCc1nc(C)n(Cc2sccc2C(=O)O)c(=O)c1Cc1ccc(-c2ccccc2-c2nn[nH]n2)cc1 | 55 |  |  |  | 7.24 | 0.014 |  | 0.45 | >120
CCCCc1nc(Cl)c(CO)n1Cc1ccc(-c2ccccc2C(=O)O)cc1 | 25 |  | 48 |  |  |  |  |  | 
CCCCc1nc(C)n(Cc2ccccc2)c(=O)c1Cc1ccc(-c2ccccc2-c2nnn[nH]2)cc1 |  | > 4 |  |  |  |  |  |  | 
CCCCc1nc(C)n(Cc2occc2C(=O)OC)c(=O)c1Cc1ccc(-c2ccccc2-c2nnn[nH]2)cc1 |  | > 4 |  |  |  |  |  |  | 
CCCCc1nc(C)n(Cc2sccc2C(=O)O)c(=O)c1Cc1ccc(-c2ccccc2-c2nnn[nH]2)cc1 |  | > 4 |  |  |  |  |  |  | 
CCCCc1nc(C)n(Cc2occc2C(=O)OC)c(=O)c1Cc1ccc(-c2ccccc2-c2nn[nH]n2)cc1 | 65 |  |  | >120 | 1.44 | 0.00058 |  | 0.3 | 
CCCCc1nc(C)cc(=O)n1Cc1ccc(-c2ccccc2C(=O)O)cc1 | 15 | > 4 | 34 |  |  | 0.263 |  |  | 
CCCCc1nc(C)n(Cc2ccccc2)c(=O)c1Cc1ccc(-c2ccccc2-c2nn[nH]n2)cc1 | 45 |  |  | 60 | > 10 | 0.003 |  | 1.07 | 
CCCCc1nccc(=O)n1Cc1ccc(-c2ccccc2C(=O)O)cc1 | 35 | > 4 | 42 |  |  | 1.097 |  |  | 
CCCCc1nc(C)n(Cc2ccsc2C(=O)OC)c(=O)c1Cc1ccc(-c2ccccc2-c2nn[nH]n2)cc1 | 65 | > 4 |  | >120 | 2.67 | 0.0021 |  | 0.54 | 
CCCCc1ncnc(O)c1Cc1ccc(-c2ccccc2C(=O)O)cc1 | 35 | > 4 | 50 |  |  | 0.148 |  |  | 
CCCCc1nc(C)n(Cc2occc2C(=O)O)c(=O)c1Cc1ccc(-c2ccccc2C(=O)O)cc1 | 25 | > 4 |  |  |  | 0.264 |  | 0.85 | 
CCCCc1nc(C)n(Cc2sccc2C(=O)OC)c(=O)c1Cc1ccc(-c2ccccc2-c2nnn[nH]2)cc1 | 65 | > 4 |  | >120 |  |  |  |  | 
CCCCc1nc(C)nc(O)c1Cc1ccc(-c2ccccc2C(=O)O)cc1 | 35 | > 4 | 53 |  |  | 0.113 |  |  | 
CCCCc1nc(Cl)c(CO)n1Cc1ccc(-c2ccccc2-c2nnn[nH]2)cc1 [LOSARTAN] | 55 |  |  | 120 | 3.7 |  |  | 0.32 | 
CCCCc1ncn(Cc2ccccc2)c(=O)c1Cc1ccc(-c2ccccc2C(=O)O)cc1 | 25 | > 4 | 39 |  |  | 0.04 |  |  | 
CCCCc1nc(C)[nH]c(=O)c1Cc1ccc(-c2ccccc2-c2nnn[nH]2)cc1 |  | > 4 |  |  |  |  |  |  | 
CCCCc1nc(C)n(Cc2occc2C(=O)O)c(=O)c1Cc1ccc(-c2ccccc2-c2nn[nH]n2)cc1 | 45 | > 4 |  | 75 | 14.5 | 0.016 |  | 0.43 | 
CCCCc1ncn(Cc2cccs2)c(=O)c1Cc1ccc(-c2ccccc2C(=O)O)cc1 | 15 | > 4 | 23 |  |  | 0.06 |  |  | 
CCCCc1ncn(Cc2ccccc2C(=O)O)c(=O)c1Cc1ccc(-c2ccccc2C(=O)O)cc1 | 25 | > 4 | 43 |  |  | 0.379 |  |  | 
CCCCc1nc(C)n(Cc2sccc2C(=O)O)c(=O)c1Cc1ccc(-c2ccccc2C(=O)O)cc1 | 15 | > 4 | 33 |  |  | 0.181 |  |  | 
CCCCc1nc(C)nc(O)c1Cc1ccc(-c2ccccc2-c2nn[nH]n2)cc1 | 55 |  | 87 |  |  | 0.003 |  |  | 
CCCCc1nc(C)n(Cc2ccccc2C(=O)O)c(=O)c1Cc1ccc(-c2ccccc2C(=O)O)cc1 | 15 | > 4 | 46 |  |  | 0.401 |  |  | 

Source: ChEMBL document CHEMBL1128641, “N-3-substituted pyrimidinones as potent, orally active, AT1 selective angiotensin II receptor antagonists” (J Med Chem, 1995)
